Data on one molecule can be found in ChEMBL document CHEMBL5033998, “Discovery of DDO-2213 as a Potent and Orally Bioavailable Inhibitor of the WDR5-Mixed Lineage Leukemia 1 Protein-Protein Interaction for the Treatment of MLL Fusion Leukemia” (J Med Chem, 2021).

For orientation: half-life means the time in which the quantity being followed falls by half. For orientation: pIC50 means the negative decadic logarithm of the IC50, by convention in mol/L. A word on the Cmax: it is the maximum level reached in the sampled fluid or tissue.

One data set relates to MV4-11. The data set can be described thus: Antitumor activity against human MV4-11 cells xenografted in Balb/c nude mouse assessed as tumor growth inhibition at 80 mg/kg, po administered daily for 21 days relative to control. The class given is functional. To be noted: MV4-11, po, 504 h, time 21 day, read-out: TGI. An outline of the steps:
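Female BALB/c nude mice (6–8 weeks) given ~5 × 10^6 MV4-11 cells in 0.2 mL PBS into the flank; at 100–150 mm3 randomized (6/group) to vehicle (0.9% saline) or 40, 80, 120 mg/kg oral (hydrochloride salt) daily for 21 days. Volume = length × width²/2 every other day; GI% = [1 − (TVt − TV0)/(CVt − CV0)] × 100%.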

Data set [1] is described as follows: Half life in Sprague-Dawley rat at 2 mg/kg, iv measured upto 24 hrs by LC-MS/MS analysis. Format: ADME, organism-based. Particulars: in vivo.
A short description of data set [2]: Half life in Sprague-Dawley rat at 10 mg/kg, po measured upto 24 hrs by LC-MS/MS analysis. Format: ADME, organism-based. To be noted: in vivo. An outline of the steps:
(§1)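 Male SD rats, 6–8 weeks, 220 ± 30 g; single oral dose 10 mg/kg (n = 3). Plasma sampled at 0, 0.25, 0.5, 1, 2, 4, 6, 8 and 24 h, stored at −80 °C, quantified by LC-MS/MS; parameters reported as mean ± SEM.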

Data set [3] concerns the target T1, Histone-lysine N-methyltransferase 2A (Homo sapiens, UniProt Q03164). The data set can be described thus: Inhibition of MLL1 (unknown origin) in human MV4-11 cells assessed as decrease in H3Kme3 level at 1 to 10 uM measured after 7 days by Western blot analysis. Format: cell-based. An outline of the steps: (§2)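 MV4-11 cells exposed to 1, 2.5, 5 and 10 μM; H3K4me1/me2/me3 assessed by Western blot with histone H3 as loading control. Blots blocked in 1% BSA 1 h, primary antibody overnight at 4 °C, DyLight 800 secondary 1 h at 37 °C, infrared imaging.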
On the technique in general: In western blotting, separated proteins are transferred to a membrane and probed.

A short description of data set [4]: Toxicity in Balb/c nude mouse xenografted with human MV4-11 cells assessed as body weight loss at 40 to 120 mg/kg, po administered daily for 21 days relative to control. Format: organism-based. To be noted: in vivo, 504 h. The method, boiled down: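 Nude BALB/c females bearing MV4-11 xenografts, dosed orally each day for 21 days at 40, 80 or 120 mg/kg, saline vehicle controls (6 mice/group); body weight recorded every other day.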

In data set [5] the target is T2, N-lysine methyltransferase KMT5A (Homo sapiens, UniProt Q9NQR1).
T2 sequence (Q9NQR1 whole entry): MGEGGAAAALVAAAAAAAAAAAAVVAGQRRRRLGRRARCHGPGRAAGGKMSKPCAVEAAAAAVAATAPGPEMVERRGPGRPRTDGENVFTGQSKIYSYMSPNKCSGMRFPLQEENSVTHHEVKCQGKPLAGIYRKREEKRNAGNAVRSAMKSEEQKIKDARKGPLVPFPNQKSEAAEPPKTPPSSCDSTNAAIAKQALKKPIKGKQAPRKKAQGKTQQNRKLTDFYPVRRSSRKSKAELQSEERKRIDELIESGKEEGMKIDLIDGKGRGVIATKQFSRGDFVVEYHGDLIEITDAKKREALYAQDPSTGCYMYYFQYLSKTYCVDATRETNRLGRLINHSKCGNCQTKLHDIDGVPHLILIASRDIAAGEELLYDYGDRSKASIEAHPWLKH
The data set can be described thus: Inhibition of SET8 (unknown origin) assessed as effect on H4K20 methylation incubated for 30 mins by Alphascreen assay. The method, boiled down:
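AlphaScreen: enzyme, SAM and compound mixed in 10 mM PBS for 30 min at room temperature; acceptor beads and substrate antibody added, 30 min at room temperature, then streptavidin donor beads; read on AlphaScreen reader.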
(Alpha assays give light when donor and acceptor beads are brought close together.)

Data set [6] is described as follows: Cmax in Sprague-Dawley rat at 10 mg/kg, po measured upto 24 hrs by LC-MS/MS analysis. The class given is ADME, organism-based. On the set-up: route oral, dose 10 mg/kg, time <=24. To be noted: in vivo. The method, boiled down:
as §1

Data set [7] deals with T1, Histone-lysine N-methyltransferase 2A. The data set can be described thus: Inhibition of MLL1 (unknown origin) in human MV4-11 cells assessed as decrease in H3Kme2 level at 1 to 10 uM measured after 7 days by Western blot analysis. Format: cell-based. The method, boiled down: as §2

pIC50: −log10 of the molar value. Activity calls are given as the source filed them. The calls are words filed in the database; no cut-off is given here.

T1 sequence (Q03164 1-2718 limits assumed): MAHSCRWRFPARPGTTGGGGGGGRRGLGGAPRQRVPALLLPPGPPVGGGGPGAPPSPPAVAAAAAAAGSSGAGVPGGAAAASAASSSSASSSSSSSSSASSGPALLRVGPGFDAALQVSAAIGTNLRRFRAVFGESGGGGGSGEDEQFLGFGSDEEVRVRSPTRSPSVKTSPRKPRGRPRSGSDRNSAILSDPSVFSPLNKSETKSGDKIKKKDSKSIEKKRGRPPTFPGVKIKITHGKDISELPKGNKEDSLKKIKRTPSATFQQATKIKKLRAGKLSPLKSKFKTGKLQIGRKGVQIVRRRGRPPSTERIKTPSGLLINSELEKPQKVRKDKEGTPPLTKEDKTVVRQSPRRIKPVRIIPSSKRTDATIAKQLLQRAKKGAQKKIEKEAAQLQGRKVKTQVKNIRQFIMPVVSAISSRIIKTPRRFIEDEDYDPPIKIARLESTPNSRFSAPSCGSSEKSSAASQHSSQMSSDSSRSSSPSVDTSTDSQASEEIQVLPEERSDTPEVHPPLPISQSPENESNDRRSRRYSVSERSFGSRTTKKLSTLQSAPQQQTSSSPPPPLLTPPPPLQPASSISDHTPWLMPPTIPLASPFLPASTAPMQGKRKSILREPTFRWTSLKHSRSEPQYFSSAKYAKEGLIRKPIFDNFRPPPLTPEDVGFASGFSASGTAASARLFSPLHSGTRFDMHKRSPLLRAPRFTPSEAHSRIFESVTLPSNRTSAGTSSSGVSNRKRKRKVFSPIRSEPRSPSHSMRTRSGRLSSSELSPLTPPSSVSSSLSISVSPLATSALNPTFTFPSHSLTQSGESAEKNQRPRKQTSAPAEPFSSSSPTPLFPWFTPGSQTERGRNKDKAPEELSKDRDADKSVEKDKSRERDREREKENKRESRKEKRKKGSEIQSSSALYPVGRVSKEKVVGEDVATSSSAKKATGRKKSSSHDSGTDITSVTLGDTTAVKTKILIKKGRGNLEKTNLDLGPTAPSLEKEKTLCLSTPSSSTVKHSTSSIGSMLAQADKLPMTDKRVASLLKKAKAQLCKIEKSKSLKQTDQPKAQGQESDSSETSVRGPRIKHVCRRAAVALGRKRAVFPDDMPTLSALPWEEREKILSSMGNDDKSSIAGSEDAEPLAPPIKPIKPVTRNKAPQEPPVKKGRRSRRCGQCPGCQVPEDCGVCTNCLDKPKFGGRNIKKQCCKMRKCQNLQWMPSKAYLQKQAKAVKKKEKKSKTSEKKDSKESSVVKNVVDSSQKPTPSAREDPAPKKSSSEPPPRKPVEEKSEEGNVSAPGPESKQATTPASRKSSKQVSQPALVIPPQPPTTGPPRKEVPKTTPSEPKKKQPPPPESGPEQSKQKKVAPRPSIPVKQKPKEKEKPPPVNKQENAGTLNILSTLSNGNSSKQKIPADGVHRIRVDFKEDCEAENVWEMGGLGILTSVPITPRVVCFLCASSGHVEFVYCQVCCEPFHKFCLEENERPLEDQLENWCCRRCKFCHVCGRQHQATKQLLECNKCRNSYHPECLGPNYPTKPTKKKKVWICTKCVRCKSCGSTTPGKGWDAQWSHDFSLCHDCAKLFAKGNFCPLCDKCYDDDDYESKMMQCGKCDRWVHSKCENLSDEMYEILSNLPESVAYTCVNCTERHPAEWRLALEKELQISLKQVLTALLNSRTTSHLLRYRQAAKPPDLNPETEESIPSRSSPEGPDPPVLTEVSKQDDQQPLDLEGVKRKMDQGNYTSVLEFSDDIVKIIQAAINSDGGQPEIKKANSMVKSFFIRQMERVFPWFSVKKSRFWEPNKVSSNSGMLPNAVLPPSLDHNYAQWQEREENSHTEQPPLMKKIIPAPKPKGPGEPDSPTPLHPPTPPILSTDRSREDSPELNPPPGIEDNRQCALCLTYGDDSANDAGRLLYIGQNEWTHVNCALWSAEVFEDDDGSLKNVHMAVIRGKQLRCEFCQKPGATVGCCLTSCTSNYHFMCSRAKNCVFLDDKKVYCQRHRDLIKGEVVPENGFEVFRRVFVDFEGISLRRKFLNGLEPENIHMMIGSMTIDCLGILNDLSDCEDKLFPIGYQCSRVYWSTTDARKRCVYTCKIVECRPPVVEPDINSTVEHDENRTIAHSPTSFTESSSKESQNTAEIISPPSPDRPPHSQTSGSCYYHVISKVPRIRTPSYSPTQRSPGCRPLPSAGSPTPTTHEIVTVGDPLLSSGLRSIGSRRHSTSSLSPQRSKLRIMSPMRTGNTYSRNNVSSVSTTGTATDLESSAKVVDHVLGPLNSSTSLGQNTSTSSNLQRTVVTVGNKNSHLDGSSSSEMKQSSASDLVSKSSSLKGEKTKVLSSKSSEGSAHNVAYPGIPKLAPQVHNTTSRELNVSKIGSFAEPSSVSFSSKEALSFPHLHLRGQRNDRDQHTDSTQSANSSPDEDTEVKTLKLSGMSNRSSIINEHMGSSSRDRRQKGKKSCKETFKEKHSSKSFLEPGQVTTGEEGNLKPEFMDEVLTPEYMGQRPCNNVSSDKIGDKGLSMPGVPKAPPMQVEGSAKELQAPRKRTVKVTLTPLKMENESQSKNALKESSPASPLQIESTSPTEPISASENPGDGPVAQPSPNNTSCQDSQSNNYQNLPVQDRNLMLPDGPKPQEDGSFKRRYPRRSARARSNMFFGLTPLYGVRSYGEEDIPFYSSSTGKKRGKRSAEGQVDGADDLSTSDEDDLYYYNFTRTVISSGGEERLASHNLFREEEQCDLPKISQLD
T1 sequence (Q03164 2719-3969 limits assumed): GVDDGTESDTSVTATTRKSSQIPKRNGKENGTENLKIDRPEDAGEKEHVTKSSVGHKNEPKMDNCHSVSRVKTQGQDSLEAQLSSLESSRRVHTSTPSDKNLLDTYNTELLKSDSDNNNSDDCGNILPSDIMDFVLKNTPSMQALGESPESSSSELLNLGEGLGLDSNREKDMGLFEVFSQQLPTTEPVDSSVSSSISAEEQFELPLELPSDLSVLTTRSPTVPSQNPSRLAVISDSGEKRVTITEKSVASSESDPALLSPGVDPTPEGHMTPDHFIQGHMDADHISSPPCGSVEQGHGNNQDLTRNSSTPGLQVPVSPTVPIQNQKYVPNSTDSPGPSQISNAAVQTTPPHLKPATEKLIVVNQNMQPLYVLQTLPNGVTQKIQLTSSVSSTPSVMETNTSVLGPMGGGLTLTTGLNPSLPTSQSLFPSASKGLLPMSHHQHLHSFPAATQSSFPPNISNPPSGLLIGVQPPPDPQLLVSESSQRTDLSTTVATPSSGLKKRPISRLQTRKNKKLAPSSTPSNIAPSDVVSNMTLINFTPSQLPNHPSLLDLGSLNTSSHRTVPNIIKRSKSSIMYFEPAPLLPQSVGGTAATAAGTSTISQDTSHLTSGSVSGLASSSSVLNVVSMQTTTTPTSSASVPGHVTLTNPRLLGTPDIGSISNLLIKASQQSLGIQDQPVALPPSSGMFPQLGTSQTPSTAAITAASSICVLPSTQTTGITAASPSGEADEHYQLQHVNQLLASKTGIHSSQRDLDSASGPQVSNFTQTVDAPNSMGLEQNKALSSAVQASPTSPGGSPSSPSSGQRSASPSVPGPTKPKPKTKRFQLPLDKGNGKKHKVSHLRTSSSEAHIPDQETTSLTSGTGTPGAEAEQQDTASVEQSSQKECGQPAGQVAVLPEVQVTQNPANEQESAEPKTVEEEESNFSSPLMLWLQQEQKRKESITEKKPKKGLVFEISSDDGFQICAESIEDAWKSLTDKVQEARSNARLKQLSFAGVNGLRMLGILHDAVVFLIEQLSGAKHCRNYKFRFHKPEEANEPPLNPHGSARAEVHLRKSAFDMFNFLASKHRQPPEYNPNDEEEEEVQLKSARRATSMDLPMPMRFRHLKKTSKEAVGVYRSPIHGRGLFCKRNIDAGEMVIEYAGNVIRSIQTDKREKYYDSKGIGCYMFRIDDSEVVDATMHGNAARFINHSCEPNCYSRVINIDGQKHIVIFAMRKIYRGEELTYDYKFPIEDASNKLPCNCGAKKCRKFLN

Consider `CN1CCN(c2cc(F)c(-c3ccc(C(=O)N(C)C)cc3)cc2Nc2ncnc(Cl)c2N)CC1`, for which the inhibition in vivo at 80 mg/kg in the data set with MV4-11 amounted to 53.6%. Besides, the half-life in data set [1] is 1.7 h; in data set [2] it was 4.94 h. The inhibition result in data set [3] and in data set [7] was “Active” throughout. In addition, the Activity entry in data set [4] is given as “Non-Toxic”. In data set [5], the pIC50 was below 4.00. The highest concentration (Cmax) in data set [6] was determined as 159 ng/mL.
